{
  "source": "ChEMBL document CHEMBL1124393",
  "about": "“Synthesis, cytotoxicity, and antiviral activity of some acyclic analogues of the pyrrolo[2,3-d]pyrimidine nucleoside antibiotics tubercidin, toyocamycin, and sangivamycin” (J Med Chem, 1989)",
  "key": {"[1]": {"assay": "(§1) Cytotoxicity was evaluated in Human neoplastic cell line (KB)", "assay_type": "functional, cell-based", "outline": "(§2)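 KB human epidermoid oral carcinoma cells in MEM with Hanks salts and 5% FBS. Inhibition of radiolabeled precursor incorporation into DNA, RNA and protein was measured. IC50s from regression against log concentration; the three values were averaged, two to five experiments each.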"}, "[2]": {"assay": "(§3) Antiviral activity of the compound was evaluated against the Herpes simplex virus type-1 in BSC-1 cells", "assay_type": "functional, cell-based", "details": "Human alphaherpesvirus 1, BSC-1", "outline": "(§4)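 HSV-1 strain S-148 plaque reduction in BSC-1 monolayers (MEM with Earle's salts, 10% fetal bovine serum); inoculum about 100 PFU; compound dissolved in overlay medium. Percent inhibition regressed against log concentration to give IC50. Acyclovir or ganciclovir positive controls in every assay; assay sets rejected if control deviated >1.5 SD from its mean.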"}, "L1210 [3]": {"tested_on": "L1210", "assay": "Compound effect on the growth rate at 10e-4 M in L1210 Murine Leukemic cells", "assay_type": "functional, Mus musculus", "outline": "(§5)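 Murine L1210 leukemia cells in static suspension culture in Fischer's medium, exposed to 10⁻⁴ M compound over 3 days. Growth rate is the ratio of control to treated population doubling time, expressed as percent of control.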"}, "[4]": {"assay": "Cytotoxicity was evaluated against the Human diploid cells (HFF)", "assay_type": "cell-based", "outline": "(§6)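 Uninfected HFF (human diploid foreskin fibroblasts) or BSC-1 (African green monkey kidney) cells in MEM with Earle's salts and 10% FBS, within the plaque-reduction plates. Drug-induced cytopathology was scored 0 to 4+ at 35- and 60-fold magnification on the day of staining for plaque enumeration.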"}, "Human betaherpesvirus 5": {"tested_on": "Human betaherpesvirus 5", "assay": "Antiviral activity of the compound was evaluated against the Human cytomegalo virus (HCMV)", "assay_type": "functional, organism-based", "outline": "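HCMV Towne strain (plaque-purified P0 isolate), plaque reduction in HFF monolayers; inoculum about 50 PFU; compound dissolved in overlay medium. IC50 taken from linear regression of percent inhibition against log concentration. Positive controls (acyclovir, ganciclovir) in all assays; sets rejected when control deviated >1.5 SD from its mean.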"}, "[5]": {"assay": "Cytotoxicity was evaluated against the Monkey kidney cells (BSC)", "assay_type": "cell-based", "details": "Cercopithecidae", "outline": "as §6"}, "L1210 [6]": {"tested_on": "L1210", "assay": "(§7) Compound effect on the growth rate of L1210 murine leukemia cells at 10e-4 M concentration", "assay_type": "functional", "outline": "as §5"}, "L1210 [7]": {"tested_on": "L1210", "assay": "In vitro cytotoxicity was evaluated against the L1210 Murine leukemic cells", "assay_type": "cell-based", "details": "Mus musculus", "outline": "(§8)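 Murine L1210 cells in static suspension in Fischer's medium, growth followed over 3 days across a range of concentrations. Growth rate is the slope of log cell number versus time relative to control, from the doubling-time ratio. IC50 is the concentration reducing growth rate to 50% of control.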"}, "[8]": {"assay": "as §1", "assay_type": "cell-based", "outline": "as §2"}, "Human alphaherpesvirus 1": {"tested_on": "Human alphaherpesvirus 1", "assay": "as §3", "assay_type": "functional, organism-based", "details": "Human alphaherpesvirus 1, BSC-1", "outline": "as §4"}, "Mus musculus": {"organism": "Mus musculus", "assay": "Cytotoxicity was evaluated against the L1210 Murine leukemic cells in vitro", "outline": "as §8"}, "L1210 [9]": {"tested_on": "L1210", "assay": "as §7", "assay_type": "functional, Mus musculus", "outline": "as §5"}},
  "data": [
    {"smiles": "Nc1ncnc2c1ccn2C(CO)OC(CO)CO", "note": "(stereo not given)", "values": [
      {"measurement": "IC50", "setting": "[1]", "value": "> 100", "unit": "µM"},
      {"measurement": "IC50", "setting": "[2]", "value": "> 100", "unit": "µM"},
      {"measurement": "Control", "setting": "L1210 [3]", "value": 93, "unit": "%"},
      {"measurement": "IC50", "setting": "[4]", "value": "> 100", "unit": "µM"},
      {"measurement": "IC50", "setting": "Human betaherpesvirus 5", "value": "> 100", "unit": "µM"},
      {"measurement": "IC50", "setting": "[5]", "value": "> 100", "unit": "µM"}
    ]},
    {"smiles": "NC(=S)c1cn(COC(CO)CO)c2ncnc(N)c12", "values": [
      {"measurement": "IC50", "setting": "[2]", "value": "> 100", "unit": "µM"},
      {"measurement": "Control", "setting": "L1210 [6]", "value": 71, "unit": "%"},
      {"measurement": "IC50", "setting": "L1210 [7]", "value": "> 100", "unit": "µM"},
      {"measurement": "IC50", "setting": "[4]", "value": "> 100", "unit": "µM"},
      {"measurement": "IC50", "setting": "Human betaherpesvirus 5", "value": 8, "unit": "µM"},
      {"measurement": "IC50", "setting": "[8]", "value": "> 100", "unit": "µM"},
      {"measurement": "IC50", "setting": "[5]", "value": "> 100", "unit": "µM"}
    ]},
    {"smiles": "Nc1ncnc2c1ccn2COC(CO)CO", "values": [
      {"measurement": "IC50", "setting": "Human alphaherpesvirus 1", "value": "> 100", "unit": "µM"},
      {"measurement": "IC50", "setting": "[4]", "value": "> 100", "unit": "µM"},
      {"measurement": "IC50", "setting": "Human betaherpesvirus 5", "value": "> 100", "unit": "µM"},
      {"measurement": "IC50", "setting": "[5]", "value": "> 100", "unit": "µM"}
    ]},
    {"smiles": "NC(=O)c1cn(C(CO)OC(CO)CO)c2ncnc(N)c12", "note": "(stereo not given)", "values": [
      {"measurement": "IC50", "setting": "[2]", "value": "> 100", "unit": "µM"},
      {"measurement": "Control", "setting": "L1210 [3]", "value": 90, "unit": "%"},
      {"measurement": "IC50", "setting": "[4]", "value": "> 100", "unit": "µM"},
      {"measurement": "IC50", "setting": "Human betaherpesvirus 5", "value": "> 100", "unit": "µM"},
      {"measurement": "IC50", "setting": "[5]", "value": "> 100", "unit": "µM"}
    ]},
    {"smiles": "N#Cc1cn(C(CO)OC(CO)CO)c2ncnc(N)c12", "note": "(stereo not given)", "values": [
      {"measurement": "IC50", "setting": "[2]", "value": "> 100", "unit": "µM"},
      {"measurement": "Control", "setting": "L1210 [3]", "value": 80, "unit": "%"},
      {"measurement": "IC50", "setting": "Mus musculus", "value": "> 100", "unit": "µM"},
      {"measurement": "IC50", "setting": "[4]", "value": "> 100", "unit": "µM"},
      {"measurement": "IC50", "setting": "Human betaherpesvirus 5", "value": "> 100", "unit": "µM"},
      {"measurement": "IC50", "setting": "[5]", "value": "> 100", "unit": "µM"}
    ]},
    {"smiles": "N/C(=N\\O)c1cn(COC(CO)CO)c2ncnc(N)c12", "values": [
      {"measurement": "IC50", "setting": "[2]", "value": "> 100", "unit": "µM"},
      {"measurement": "IC50", "setting": "L1210 [7]", "value": "> 100", "unit": "µM"},
      {"measurement": "IC50", "setting": "[4]", "value": "> 100", "unit": "µM"},
      {"measurement": "IC50", "setting": "Human betaherpesvirus 5", "value": "> 100", "unit": "µM"},
      {"measurement": "IC50", "setting": "[5]", "value": "> 100", "unit": "µM"},
      {"measurement": "Control", "setting": "L1210 [9]", "value": 80, "unit": "%"}
    ]},
    {"smiles": "N#Cc1cn(COC(CO)CO)c2ncnc(N)c12", "values": [
      {"measurement": "IC50", "setting": "[2]", "value": "> 100", "unit": "µM"},
      {"measurement": "IC50", "setting": "L1210 [7]", "value": "> 100", "unit": "µM"},
      {"measurement": "IC50", "setting": "[4]", "value": "> 320", "unit": "µM"},
      {"measurement": "IC50", "setting": "Human betaherpesvirus 5", "value": "> 320", "unit": "µM"},
      {"measurement": "IC50", "setting": "[5]", "value": "> 100", "unit": "µM"},
      {"measurement": "Control", "setting": "L1210 [9]", "value": 87, "unit": "%"}
    ]},
    {"smiles": "NC(=O)c1cn(COC(CO)CO)c2ncnc(N)c12", "values": [
      {"measurement": "IC50", "setting": "[2]", "value": "> 100", "unit": "µM"},
      {"measurement": "IC50", "setting": "L1210 [7]", "value": "> 100", "unit": "µM"},
      {"measurement": "IC50", "setting": "[4]", "value": "> 320", "unit": "µM"},
      {"measurement": "IC50", "setting": "Human betaherpesvirus 5", "value": 144, "unit": "µM"},
      {"measurement": "IC50", "setting": "[5]", "value": "> 100", "unit": "µM"},
      {"measurement": "Control", "setting": "L1210 [9]", "value": 84, "unit": "%"}
    ]},
    {"smiles": "Nc1nc2c(ncn2COCCO)c(=O)[nH]1", "note": "[ACYCLOVIR]", "values": [
      {"measurement": "IC50", "setting": "[2]", "value": 2.6, "unit": "µM"},
      {"measurement": "IC50", "setting": "[4]", "value": "> 100", "unit": "µM"},
      {"measurement": "IC50", "setting": "[8]", "value": "> 100", "unit": "µM"},
      {"measurement": "IC50", "setting": "[5]", "value": "> 100", "unit": "µM"}
    ]},
    {"smiles": "Nc1nc2c(ncn2COC(CO)CO)c(=O)[nH]1", "note": "[GANCICLOVIR]", "values": [
      {"measurement": "IC50", "setting": "[2]", "value": 3, "unit": "µM"},
      {"measurement": "IC50", "setting": "[4]", "value": "> 100", "unit": "µM"},
      {"measurement": "IC50", "setting": "[8]", "value": 1000, "unit": "µM"},
      {"measurement": "IC50", "setting": "[5]", "value": "> 100", "unit": "µM"}
    ]},
    {"smiles": "NC(=O)c1cn([C@@H]2O[C@H](CO)[C@@H](O)[C@H]2O)c2ncnc(N)c12", "note": "[SANGIVAMYCIN]", "values": [
      {"measurement": "IC50", "setting": "[1]", "value": 0.2, "unit": "µM"},
      {"measurement": "IC50", "setting": "L1210 [7]", "value": 0.003, "unit": "µM"},
      {"measurement": "IC50", "setting": "[4]", "value": 0.08, "unit": "µM"},
      {"measurement": "IC50", "setting": "Human betaherpesvirus 5", "value": 0.03, "unit": "µM"}
    ]},
    {"smiles": "N#Cc1cn([C@@H]2O[C@H](CO)[C@@H](O)[C@H]2O)c2ncnc(N)c12", "note": "[TOYOCAMYCIN]", "values": [
      {"measurement": "IC50", "setting": "[1]", "value": 0.04, "unit": "µM"},
      {"measurement": "IC50", "setting": "L1210 [7]", "value": 0.004, "unit": "µM"},
      {"measurement": "IC50", "setting": "[4]", "value": 0.03, "unit": "µM"},
      {"measurement": "IC50", "setting": "Human betaherpesvirus 5", "value": 0.05, "unit": "µM"}
    ]},
    {"smiles": "Nc1ncnc2c1ccn2[C@@H]1O[C@H](CO)[C@@H](O)[C@H]1O", "note": "[TUBERCIDIN]", "values": [
      {"measurement": "IC50", "setting": "[1]", "value": 0.7, "unit": "µM"},
      {"measurement": "IC50", "setting": "L1210 [7]", "value": 0.04, "unit": "µM"},
      {"measurement": "IC50", "setting": "[4]", "value": 0.3, "unit": "µM"}
    ]}
  ]
}
